From PubChem
KCNQ1 act: potentiators or activators of human KCNQ1 potassium channel. P51787. CHO-K1 KCNQ1, thallium flux FluxOR fluorescence; active compounds read high. B-score at 10 µM. 310,000 tested, 0.35% active. AID 2648;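 active = fluorescence ratio B-score, a plate-corrected score, at least three library SD, with initial intensity B-score within 5 SD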
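assay system = KCNQ1-transfected CHO-K1 cells | medium = assay buffer with matched DMSO | probe or stimulus = depolarizing K+/Tl+ stimulus, K2SO4 and Tl2SO4 each 12.5 mM in 5x stock | dosing = single dose | incubation = dye 90 min, compound 20 min, room temperature | detection = kinetic FluxOR fluorescence, 10 s baseline plus 110 s post-stimulus | evaluation = ratio B score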
KCNQ1 block: blocks the human KCNQ1 potassium channel; P51787; CHO-K1 KCNQ1, FluxOR thallium flux fluorescence; active compounds read high; B-score at 10 µM; 310,000 tested, 1.3% active; AID 2642;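 active = compounds whose thallium flux B-score, printed positive for inhibition, exceeds three library SD while starting fluorescence stays within three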;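 note: channel opened by potassium depolarization with thallium stimulus after 20 min compound exposure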
Kir21 block: blocks the mouse Kir2.1 inward-rectifier potassium channel; AID 1672; 310,000 tested, 0.85% active; HEK293-Kir2.1, FluxOR thallium flux fluorescence; active compounds read low; B-score at 10 µM; P35561;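 active = fluorescence ratio B-score at or below minus 3 SD of library scores, with starting-brightness B-score within 2 SD, cut at about -4.2 in these data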;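 note: channel flux triggered by added potassium and thallium sulfate stimulus; B-score of peak minus minimum fluorescence over baseline after thallium stimulus; more negative B-score means stronger Kir2.1 block with less thallium influx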
KCNK3 inh: human KCNK3 channel inhibition, primary screen; O14649; CHO-KCNK3 thallium flux, FluxOR fluorescence; active compounds read low; B-score at 10 µM; 340,000 tested, 0.84% active; AID 602410;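 active = B-score under library mean minus 4 SD, starting fluorescence ratio at most library mean plus 5 SD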;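 note: more negative B-score means stronger inhibition of thallium flux through KCNK3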
Target sequence (O14649 whole entry, looked up): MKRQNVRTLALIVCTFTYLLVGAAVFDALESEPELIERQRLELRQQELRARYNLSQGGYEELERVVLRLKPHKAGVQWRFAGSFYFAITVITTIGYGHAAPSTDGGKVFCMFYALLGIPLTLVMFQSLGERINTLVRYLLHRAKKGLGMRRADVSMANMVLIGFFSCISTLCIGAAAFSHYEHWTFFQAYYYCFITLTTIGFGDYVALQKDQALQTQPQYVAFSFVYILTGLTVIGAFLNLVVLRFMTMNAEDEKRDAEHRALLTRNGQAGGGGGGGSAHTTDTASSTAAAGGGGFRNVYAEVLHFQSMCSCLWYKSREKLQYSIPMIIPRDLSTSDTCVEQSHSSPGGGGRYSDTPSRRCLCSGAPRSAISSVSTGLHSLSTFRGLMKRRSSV
KCNK9 inh: human KCNK9 channel inhibition | Q9NPC2 | HEK293 KCNK9, FluxOR thallium flux fluorescence; active compounds read low | B-score at 10 µM | 310,000 tested, 1.2% active | AID 488922;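 active = ratio B-score over 3 SD below the library mean, with starting fluorescence within 5 SD of its mean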;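 note: negative B-score means less thallium flux so channel inhibition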
hERG protect: shields human hERG channel from block by proarrhythmic agents; CHO-hERG, FluxOR thallium flux, dofetilide IC70 present; Q12809; activation (rescue from dofetilide block), less the hit threshold, % at 10 µM; 310,000 tested, 0.51% active;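 active = activation above the mean of controls blocked by dofetilide plus 5 SD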;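 note: thallium influx through hERG after potassium depolarization seen as dye fluorescence rise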
* hit, by the source's call; i = inactive; . = no result shown. Sampled rows, rich in hits. Any-hit rate of the full collection: about 3.7%.

SMILES | KCNQ1 act | KCNQ1 block | Kir21 block | KCNK3 inh | KCNK9 inh | hERG protect
CCn1cc(Br)c(C(=O)Nc2ccccc2C(=O)OC)n1 | i | i | -0.23 | i | -6.64* | -10.2
CC(C)C(NC(=O)c1ccccc1)c1nnc(SCC(=O)NC2CCCC2)n1C (stereo unspecified) | i | i | 0 | i | i | -5.4
OC(c1ccccc1)(C1CCCCC1)C(CN1CCOCC1)c1ccccc1 (stereo unspecified) | i | 6* | 0.67 | i | i | -13.2
CC(NCc1cc(Br)ccc1OCC(=O)NCc1ccccc1)c1ccccc1 (stereo unspecified) | i | 6* | -15.5* | i | i | -38.7
COc1ccc(OCc2cc(C(=O)N3CCCCCCC3)no2)c(Cl)c1 | i | i | 1.03 | i | i | -6.2
Cc1ccc(CN2CCCC(CO)(Cc3ccccc3C)C2)s1 (stereo unspecified) | i | i | -4.41* | i | i | -6.1
CC(=O)c1c(N2CCN(Cc3ccccc3)CC2)[nH]c(-c2ccccc2)nc1=S | 23* | i | 0 | i | i | 1.1
CC1(C)c2ssc(=S)c2-c2ccccc2N1C(=O)CSC1=NCCS1 | i | i | 0 | i | i | -8.4
CCCCCOc1ccc(CSC(=N)N)cc1[N+](=O)[O-] | i | i | -8.5* | i | i | -13.1
COc1ccc(CCC(=O)NCCOc2ccc(C)cc2)cc1 | 11* | i | -0.63 | i | i | -2.6
Cc1c(O)ccc(/C(Cc2ccc3ccccc3n2)=N\N)c1O | i | i | 0.36 | i | -7.88* | -7.5
Cc1ccc(OCC(=O)Nc2ccccc2N2CCCC2)c(C)c1 | i | i | -0.23 | i | i | -8.6
CCC(=O)Nc1cccc(NC(=O)c2ccc(C)c([N+](=O)[O-])c2)c1 | i | i | -1.25 | i | i | -21.8
c1ccc(-c2noc(CN3CCN(c4ccccc4)CC3)n2)cc1 | i | i | 0.32 | i | i | -10.3
CCOc1c2ccc(C(=O)NCc3ccc(C(F)(F)F)cc3C(F)(F)F)cc2nn1C | i | i | -0.76 | i | i | -4.1
CSc1cccc(CN2CCC(Oc3ccc(C(=O)N4CCCCC4)cc3)CC2)c1 | i | i | -5.54* | i | i | -7.7
N#CCN1CCN(CC(=O)c2ccc(Br)cc2)CC1 | i | i | -0.62 | i | i | -9.5
Cc1cc(-c2nn(-c3ccccc3F)cc2CN2CCN(c3ccncc3)CC2)c(C)s1 | i | i | -4.45* | i | i | -18.9
COc1cc(/C=N/NC(=O)CN2CCCCC2)ccc1OCc1ccc(Br)cc1 | i | i | -6.56* | i | i | -19.5
CC(C)OP(=O)(CCP(=O)(OC(C)C)OC(C)C)OC(C)C | i | i | -0.33 | i | i | -7.9
Nc1cc2cccnc2cc1Cl | . | . | . | i | . | .
Cc1cc(=O)cc(C)n1-c1ccc(F)cc1F | i | i | 0.07 | i | i | 6.6*
Cc1ccc(NC(=O)COc2ccc(C(=O)c3ccccc3)cc2)c(O)c1 | i | i | 1.28 | i | i | -6.9
COc1cc(CNC2CCCC2)cc(Cl)c1OCc1ccc(F)cc1 | i | i | -5.04* | i | i | -19.3
S=C(Nc1ccc(Nc2ccccc2)cc1)Nc1ccccn1 | i | i | 0.61 | i | -7.08* | -6.5
SMILES | KCNQ1 act | KCNQ1 block | Kir21 block | KCNK3 inh | KCNK9 inh | hERG protect
CC(C)C[C@@H](CN(N=O)[C@@H](Cc1ccccc1)CN(C)N=O)N(CCc1ccccc1)N=O | i | i | 0.64 | i | i | -3.2
COc1ccc(Br)cc1CN(C)CC(=O)NCCc1ccc(S(N)(=O)=O)cc1 | i | i | -4.74* | i | i | -5.2
COc1cc(C)c(NC(=S)Nc2ccc(Cl)c(Cl)c2)cc1OC | i | 6* | -1.08 | i | i | -18.2
CC(N)=Nc1ccc([N+](=O)[O-])cc1 | i | i | 2.01 | i | i | -7.0
CC(=O)N1c2ccc(N=Cc3cc(Br)cc(Br)c3O)cc2CC1C (stereo unspecified) | 8* | i | 0.26 | . | i | 3.5
C=CCc1ccc(OCC(O)CN2CCN(Cc3ccc(Cl)cc3)CC2)c(OC)c1 (stereo unspecified) | i | i | -8.26* | i | i | -15.1
COC(=O)C1=C(C)N(C)C(=S)N(C)C1c1cccc(Br)c1 (stereo unspecified) | i | i | -5.02* | i | i | -15.5
N#Cc1c(N)oc(-c2ccc3c(c2)OCO3)c1-c1ccc2c(c1)OCO2 | i | i | 0.54 | i | -6.83* | -11.3
O=C(CNS(=O)(=O)c1ccccc1)N/N=C/c1ccccc1[N+](=O)[O-] | i | i | -0.18 | i | i | -4.8
Clc1ccc(-c2csc(N3CCOCC3)n2)cc1 | i | i | -0.11 | i | i | -8.5
CCOC(=O)C(C)Sc1nc(-c2ccccc2)nc2ccccc12 (stereo unspecified) | i | i | 1.2 | i | -7.63* | -15.9
O=C(NC1CCCCC1)C(Cc1ccccc1)NS(=O)(=O)c1cccs1 (stereo unspecified) | i | i | -1 | i | i | 7.9*
O=C(O)CC(CC(=O)Nc1ccc(-n2ccc(C(F)(F)F)n2)cc1)c1ccccc1 (stereo unspecified) | i | i | 1.66 | i | i | -5.7
CN(C(=O)c1nn(C)c2c1CSc1ccccc1-2)c1ccccc1Cl | i | i | -0.74 | i | i | -8.1
S=C(NC1CC1)N1CCN(C(=S)NC2CC2)CC1 | i | i | 1.72 | i | i | -3.5
CC(C)CCn1c(=S)[nH]c2ncccc2c1=O | 10* | i | 1.68 | i | i | 9.9*
CCCS(=O)(=O)c1c(S(=O)(=O)CCC)c2c(N)cccn2c1C(=O)c1ccc(F)cc1 | i | i | 0 | i | i | -8.5
CCOc1cc(/C=N/NC(=O)c2ccc(O)cc2)ccc1Oc1nc(Cl)ncc1F | i | i | 1.59 | i | -7.77* | -2.5
C=CCN(CC=C)C(=S)NC(=O)c1ccc(C)c(Br)c1 | 56* | i | -0.03 | i | i | 86.8*
CCC(C)Nc1nc(N)c([N+](=O)[O-])c(Nc2ccccc2OC)n1 (stereo unspecified) | i | i | 0.38 | i | -7.93* | -4.9
CCn1nc(NS(=O)(=O)c2ccc([N+](=O)[O-])cc2)c2cc3cccc(C)c3nc21 | i | 9* | 2.9 | i | i | -6.6
CS(=O)(=O)c1ccc(Cl)c(NC(=O)COc2ccc3c(c2)CCC3)c1 | i | i | 0.27 | i | i | -9.4
